According to ChEMBL document CHEMBL3272191, “Aporphines. 14 Dopaminergic and antinociceptive activity of aporphine derivatives. Synthesis of 10-hydroxyaporphines and 10-hydroxy-N-n-propylnoraporphine” (1976):
Active and inactive are the calls of the source.

Columns and labels:
[1] = tested on: Mus musculus; assay: Antinociceptive activity in naloxone hydrochloride-pretreated albino CD-1 mouse at 0.1 to 10 mg/kg, ip after 60 mins by tail-flick method; assay type: functional, organism-based
[2] = tested on: Mus musculus; assay: Antinociceptive activity in albino CD-1 mouse at 0.1 to 10 mg/kg, ip after 60 mins by tail-flick method; assay type: functional, organism-based
How it was run: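 Male albino CD-1 mice (18–24 g) were used in groups of ten. Compounds were suspended in 0.5% methylcellulose and given ip. Light was focused on the ventral tail and set for a 2–4 s baseline flick; mice outside that range were excluded. The control was the mean of two readings 30 min apart. Latencies were read every 30 min for 2 h, with a 10 s cutoff. Read-out was %MPE = [(Tr − Tc)/(10 − Tc)] × 100, taken at time of peak effect.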

[3] = tested on: Rattus norvegicus; assay: Central dopaminergic activity in 6-OH-DA-lesioned specific pathogen-free Sprague-Dawley rat assessed as induction of rotational behavior measured as total time at 0.05 mg/kg, ip; assay type: functional; details: route intraperitoneal
How it was run: (§1)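 Drugs were given ip, mostly to one group of four rats, with an extra group of four in some runs. Doses were 3 days or more apart over several months. Read-outs were total turning time (min), peak activity, overall mean activity and total activity, given as means ± SEM.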

[4] = tested on: Rattus norvegicus; assay: Central dopaminergic activity in 6-OH-DA-lesioned ip dosed specific pathogen-free Sprague-Dawley rat assessed as induction of rotational behavior; assay type: functional, organism-based; how it was run: as §1
[5] = tested on: Rattus norvegicus; assay: Central dopaminergic activity in 6-OH-DA-lesioned specific pathogen-free Sprague-Dawley rat assessed as induction of rotational behavior measured as total time at 0.25 mg/kg, ip; assay type: functional; details: route intraperitoneal; how it was run: as §1
[6] = tested on: Rattus norvegicus; assay: Central dopaminergic activity in 6-OH-DA-lesioned specific pathogen-free Sprague-Dawley rat assessed as induction of rotational behavior measured as total time at 1 mg/kg, ip; assay type: functional; details: route intraperitoneal; how it was run: as §1
[7] = tested on: Rattus norvegicus; assay: Central dopaminergic activity in 6-OH-DA-lesioned specific pathogen-free Sprague-Dawley rat assessed as induction of rotational behavior measured as total time at 0.01 mg/kg, ip; assay type: functional; details: route intraperitoneal; how it was run: as §1
[8] = tested on: Rattus norvegicus; assay: Central dopaminergic activity in 6-OH-DA-lesioned specific pathogen-free Sprague-Dawley rat assessed as induction of rotational behavior measured as total time at 0.1 mg/kg, ip; assay type: functional; details: route intraperitoneal; how it was run: as §1
[9] = tested on: Rattus norvegicus; assay: Central dopaminergic activity in 6-OH-DA-lesioned specific pathogen-free Sprague-Dawley rat assessed as induction of rotational behavior measured as total time at 0.5 mg/kg, ip; assay type: functional; details: route intraperitoneal; how it was run: as §1
[10] = tested on: Rattus norvegicus; assay: Central dopaminergic activity in 6-OH-DA-lesioned specific pathogen-free Sprague-Dawley rat assessed as induction of rotational behavior measured as total time at 2.5 mg/kg, ip; assay type: functional; details: route intraperitoneal; how it was run: as §1
[11] = tested on: Mus musculus; assay: Antinociceptive activity in albino CD-1 mouse at 0.1 to 10 mg/kg, ip after 10 mins by tail-flick method; assay type: functional, organism-based
[12] = tested on: Rattus norvegicus; assay: Central dopaminergic activity in 6-OH-DA-lesioned specific pathogen-free Sprague-Dawley rat assessed as induction of rotational behavior measured as total time at 0.025 mg/kg, ip; assay type: functional; details: route intraperitoneal; how it was run: as §1
[13] = tested on: Rattus norvegicus; assay: Central dopaminergic activity in 6-OH-DA-lesioned specific pathogen-free Sprague-Dawley rat assessed as induction of rotational behavior measured as total time at 0.005 mg/kg, ip; assay type: functional; details: route intraperitoneal; how it was run: as §1
[14] = tested on: Mus musculus; assay: Antinociceptive activity in naloxone hydrochloride-pretreated albino CD-1 mouse at 0.1 to 10 mg/kg, ip after 10 mins by tail-flick method; assay type: functional, organism-based
[15] = tested on: Rattus norvegicus; assay: Central dopaminergic activity in 6-OH-DA-lesioned specific pathogen-free Sprague-Dawley rat assessed as induction of rotational behavior measured as total time at 5 mg/kg, ip; assay type: functional; details: route intraperitoneal; how it was run: as §1
[16] = tested on: Rattus norvegicus; assay: Central dopaminergic activity in 6-OH-DA-lesioned specific pathogen-free Sprague-Dawley rat assessed as induction of rotational behavior measured as total time at 2 mg/kg, ip; assay type: functional; details: route intraperitoneal; how it was run: as §1
[17] = tested on: Rattus norvegicus; assay: Central dopaminergic activity in 6-OH-DA-lesioned specific pathogen-free Sprague-Dawley rat assessed as induction of rotational behavior measured as total time at 25 mg/kg, ip; assay type: functional; details: route intraperitoneal
How it was run: (§2)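 Rotational behavior in unilaterally 6-OHDA-lesioned rats, ascending DA pathway. Drug given ip, mostly to one group of four rats, plus a second group of four for some doses. Injections at least 3 days apart over several months. Reported as mean total turning time (min), peak, overall and total activity, means ± SEM.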

[18] = tested on: Rattus norvegicus; assay: Central dopaminergic activity in 6-OH-DA-lesioned specific pathogen-free Sprague-Dawley rat assessed as induction of rotational behavior measured as total time at 15 mg/kg, ip; assay type: functional; details: route intraperitoneal; how it was run: as §2
[19] = tested on: Mus musculus; assay: Antinociceptive activity in albino CD-1 mouse at 1 to 10 mg/kg, ip up to 2 hrs by tail-flick method; assay type: functional, organism-based
How it was run: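 Male albino CD-1 mice (18–24 g), ten per group, dosed ip as suspension in 0.5% methylcellulose. Radiant light on ventral tail, adjusted for baseline 2–4 sec; animals outside excluded. Two control latencies 30 min apart averaged; post-dose latencies every 30 min over 2 hr, 10-sec cutoff. %MPE = [(Tr − Tc)/(10 − Tc)] × 100, read at peak-effect time.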

## CN1CC[C@]23c4c5ccc(O)c4O[C@H]2[C@@H](O)C=C[C@H]3[C@H]1C5
[1]
  Activity: inactive
[2]
  Activity: Active

## CCCN1CCc2cccc3c2C1Cc1cccc(O)c1-3 (racemic)
[3]
  Time: 195 min
[4]
  Activity: Active
[5]
  Time: 580 min
[6]
  Time: 725 min
[7]
  Time: 0 min
[8]
  Time: 200 min

## CCCN1CCc2cccc3c2C1Cc1ccc(O)cc1-3 (racemic)
[4]
  Activity: Active
[5]
  Time: 0 min
[6]
  Time: 177 min
[9]
  Time: 105 min
[1]
  Activity: Active
[2]
  Activity: Active
[10]
  Time: 174 min

## CCCN1CCc2cccc3c2[C@H]1Cc1ccc(O)c(O)c1-3 (racemic) [R-N-PROPYLNORAPOMORPHINE]
[3]
  Time: 305 min
[4]
  Activity: Active
[11]
  Activity: Active
[7]
  Time: 200 min
[12]
  Time: 185 min
[13]
  Time: 205 min
[8]
  Time: 360 min
[14]
  Activity: Active

## COc1ccc2c(c1O)-c1cccc3c1[C@@H](C2)N(C)CC3 [APOCIDEINE]
[6]
  Time: 40 min
[15]
  Time: 200 min

## CN1CCc2cccc3c2[C@H]1Cc1ccc(O)c(O)c1-3 [APOMORPHINE]
[3]
  Time: 63 min
[4]
  Activity: Active
[6]
  Time: 153 min
[9]
  Time: 144 min
[7]
  Time: 33 min
[1]
  Activity: Active
[12]
  Time: 55 min
[16]
  Time: 238 min
[2]
  Activity: inactive

## N[C@@H](Cc1ccc(O)c(O)c1)C(=O)O [LEVODOPA]
[17]
  Time: 127 min
[18]
  Time: 90 min
[15]
  Time: 35 min
[19]
  Activity: inactive
